An excerpt weighted towards active compounds, which were near 3.5% of everything screened.
MrgX1 ag = human MrgX1 receptor agonism, primary screen | Q96LB2 | MrgX1-HEK293 cells, Fluo-4 calcium fluorescence, agonist mode; hits give high values | B-score at 10 µM | hit rate 0.44% among 310,000;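 active = calcium response B-score plate-corrected fluorescence ratio at least 3 library SD, with starting fluorescence B-score inside 5 SD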
Target sequence (Q96LB2 whole entry, looked up): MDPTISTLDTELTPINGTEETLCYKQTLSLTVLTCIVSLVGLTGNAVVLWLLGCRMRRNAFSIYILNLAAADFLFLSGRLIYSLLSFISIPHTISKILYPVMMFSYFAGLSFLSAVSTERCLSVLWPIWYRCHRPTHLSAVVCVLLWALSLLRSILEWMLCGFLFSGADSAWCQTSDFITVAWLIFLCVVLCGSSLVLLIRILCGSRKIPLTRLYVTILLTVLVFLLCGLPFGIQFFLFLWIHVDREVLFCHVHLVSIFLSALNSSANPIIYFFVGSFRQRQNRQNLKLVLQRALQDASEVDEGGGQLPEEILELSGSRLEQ
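Test system: Stable human MrgX1 HEK293 cell line | Schedule: Overnight plating before 1 h dye loading | Read-out basis: Baseline-normalised fluorescence change ratio, B-scored | Detection: Kinetic calcium dye fluorescence, Fluo-4 NW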
MrgX1 allo act = human MrgX1 positive allosteric modulation, primary screen; Q96LB2; MrgX1-HEK293, Fluo-4 calcium flux, FDSS; hits give high values; B-score at 10 µM; hit rate 0.63% among 310,000; AID 588675;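 active = plate-corrected calcium response at least 3 library SD above typical, normal starting fluorescence, not activating the receptor alone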;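 also: compound read alongside a low EC10 to EC30 dose of BAM8-22 agonist; peak minus trough fluorescence over baseline measured at the second addition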
RGS4 inh = human RGS4 inhibition | HEK293 M3R/RGS4 inducible, Fluo-4 calcium flux; hits give high values; triggered by carbachol at its EC20 | B-score at 10 µM | P49798 | hit rate 0.45% among 310,000;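 active = B-score, a plate-corrected calcium signal, over three deviations above library mean, with baseline fluorescence within five deviations of library mean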;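 also: RGS4 expression induced by doxycycline in cells with stable M3 receptor; B-score is computed from the integrated fluorescence ratio over baseline after carbachol; higher B-score means a larger calcium signal and so more RGS4 inhibition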
Target sequence (P49798 whole entry, looked up): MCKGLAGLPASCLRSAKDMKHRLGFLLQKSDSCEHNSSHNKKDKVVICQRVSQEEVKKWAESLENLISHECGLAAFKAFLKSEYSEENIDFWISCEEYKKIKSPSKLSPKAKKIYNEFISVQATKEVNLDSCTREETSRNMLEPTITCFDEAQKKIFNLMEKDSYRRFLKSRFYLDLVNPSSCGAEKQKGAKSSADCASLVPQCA
MrgX1 antag = human MrgX1 receptor antagonism, primary screen; B-score at 10 µM; hit rate 1.3% among 310,000; AID 588676; MRGX1-HEK293 calcium flux, Fluo-4, BAM8-22 antagonism; hits give low values; Q96LB2;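 active = calcium-response B-score plate-corrected more than 3 library SD below zero, starting fluorescence within 5 deviations, no agonist response on first addition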;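 also: peak minus trough fluorescence over baseline after final BAM8-22 challenge near maximal dose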
RGS4 pot = RGS4 potentiation or activation; hit rate 0.92% among 310,000; B-score at 10 µM; HEK293 M3R/inducible RGS4, carbachol calcium flux Fluo4; hits give low values; AID 463111;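 active = B-score of the integrated calcium signal more than 4 SD below the library mean, with starting fluorescence not abnormally high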;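 also: negative B-score means reduced calcium response which marks RGS4 activation or potentiation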
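Material: M3R-expressing HEK293 line, RGS4 induced by doxycycline | Schedule: Overnight RGS4 induction, 30 min dye load 37 °C, 20 min compound RT | Measured by: Fluo4 fluorescence kinetic imaging of calcium | Read-out: Integrated calcium ratio converted to B score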
Hits are given with their value; n = inactive; x = not tested or not shown; ! = not active in a repeat.

SMILES	MrgX1 ag	MrgX1 allo act	RGS4 inh	MrgX1 antag	RGS4 pot
CCN(CC)C(=O)CSc1ncnc2c(-c3ccc(OC)cc3)nsc12	n	n	n	n	n
COc1ccc(OCC(=O)Nc2ccccc2N2CCCCC2)cc1	n	14.6	n	n	n
CC(=O)NC(=S)NNC(=O)C(c1ccccc1)c1ccccc1	n	12	n	n	n
CC(C)N1CCN(Cc2ccc(OCc3ccccc3)cc2)CC1CCO (stereo not given)	n	n	n	n	-7.04
CCOC(=O)c1[nH]c2cc(OC)c(OC)cc2c1NC(=O)C(C)N1CCN(Cc2ccccc2)CC1 (stereo not given)	n	n	n	n	-8.7
COc1cccc(-c2cc(C(=O)N3CCN(c4ncccn4)CC3)c3ccccc3n2)c1	n	n	n	n	-7
Cc1ccc(S(=O)(=O)N2CCC(=O)N(C(COCc3cccc(C(F)(F)F)c3)Cc3ccccc3)CC2)cc1 (stereo not given)	n	n	n	-4.5	n
N#C/C(=C/c1ccc(N2CCCCC2)o1)c1cccc(F)c1	n	n	n	-6.4	n
COc1ccc(-c2ccc(C3C(C#N)=C(N)Oc4n[nH]c(C)c43)o2)cc1 (stereo not given)	55.4	n	n	n	n
COc1ccc(S(=O)(=O)n2nc(C)cc2C)cc1OC	n	n	n	n	n
COC1=C(Nc2ccc(OC)cc2)C(=O)c2ccccc2C1=O	n	7.79	n	n	n
CCOc1ccc(CNC(=S)N/N=C/c2ccncc2)cc1	n	n	n	n	n
CC[N+](C)(CC)CC(O)COCC1COc2ccccc2O1 (stereo not given)	n	n	n	n	n
O=[N+]([O-])c1ccc(N/N=C/c2c[nH]c3ccccc23)cc1	n	n	n	-9.1	n
CCN(CC)S(=O)(=O)c1cc(C(=O)Nc2cc(C)on2)c(Cl)cc1Cl	n	n	n	n	n
COc1cccc(CN(C)C(=O)c2csc3c2CCCC3)c1OC	n	n	n	n	n
N#CC1(NC(=O)CSc2n[nH]c(-c3ccccc3)n2)CCCCC1	n	n	n	n	n
NC(=O)C1CCN(CC(=O)Nc2ccc(S(=O)(=O)N3CCOCC3)cc2)CC1	n	n	n	n	n
C=CCOc1ccc(/C=C2\SC(=S)N(NS(=O)(=O)c3ccc(C)cc3)C2=O)cc1	n	n	n	n	-7
N#CC(=C=[N-])C1=C(C#N)C(c2ccccc2F)C([n+]2ccccc2)C(O)(C2CC2)N1 (stereo not given)	47.7	n	n	n	n
O=C(CCN1CCc2ccccc2C1)Nc1ccc2c(c1)OCO2	n	n	n	n	n
Cc1nc2c(c(C)nn2-c2ccccc2)c(C)c1CCC(=O)Nc1ccc(CN2CCCC2)cc1	n	12	n	n	n
O=C(c1ccc([N+](=O)[O-])cc1)N(Cc1ccc(Cl)cc1)N1C(=O)CCCC1=O	54	n	n	n	n
CCCSc1nc(C)c2cc(C)cc(C)c2n1	n	n	n	n	n
COc1ccc(S(=O)(=O)N2CCOC23CCN(S(=O)(=O)c2ccccc2)CC3)cc1	n	n	n	n	n
SMILES	MrgX1 ag	MrgX1 allo act	RGS4 inh	MrgX1 antag	RGS4 pot
CC(=O)NN1C(=O)/C(=C/c2ccc(Br)o2)SC1=S	n	7.05	n	n	n
Cc1cccc(N2CCC(N3CCN(C4CCCCC4)C(CCO)C3)CC2)c1C (stereo not given)	n	n	n	n	n
O=C(CN1C(=O)c2ccccc2C1=O)N1CCN(C2c3ccccc3-c3ccccc32)CC1	n	n	n	n	n
CN1CCc2c(sc(NC(=O)c3ccc4ccccc4c3)c2C(N)=O)C1	38	n	n	n	n
O=C(NCCCN1CCCC1)c1ccc2c(c1)N(Cc1cccc(Cl)c1)C(=O)c1ccccc1S2=O (stereo not given)	n	n	n	n	n
CN1C(=O)C(O)(CC(=O)c2ccc(F)cc2)c2cc(Br)ccc21 (stereo not given)	n	n	n	-5.1	n
O=C1/C(=C/c2cccc([N+](=O)[O-])c2)CCc2ccccc21	n	n	n	-5.8	n
ONC(=Nc1ccccc1)c1ccc(Cl)cc1	n	n	n	n	n
COC(=O)C1=C(C)N(C)C(=O)NC1c1ccc(C)cc1 (stereo not given)	n	n	n	n	n
COc1cccc(/C=N/NC(=O)CSc2nnc(C)n2-c2ccccc2)c1OC	n	n	n	n	n
CC1=Nc2ccccc2/C1=C/c1sc(=N)n(-c2nccs2)c1O	46	n	n	n	n
O=[N+]([O-])c1ccc(N2CCC(=NOCc3ccc(Cl)cc3)CC2)cc1	n	n	n	n	-8.2
CCN(CC)CCNC(=O)c1ccc(NC(=O)c2cn(-c3ccc(F)cc3)nc2-c2cccc(OC)c2)cc1	n	n	n	n	-11
COCCNC(=S)NN=C1CCCCCC1	x	x	n	x	n
Cc1oc(C)c2c(=O)ccc3c(c12)OC(N)=C(C#N)C3c1ccccc1Cl (stereo not given)	n	n	n	n	n
Cc1ccc(-n2c(O)c(/C=N/n3cnnc3)c3ccccc3c2=O)cc1	n	9.4!	n	n	n
Cc1ccc(C(O)CSc2nnc(-c3ccc4ccccc4c3)n2C)cc1 (stereo not given)	n	n	n	n	n
CC(C)N1CCc2c(sc(NC(=O)CN3C(=O)c4ccccc4C3=O)c2C(N)=O)C1	n	n	n	n	n
CC1=C(C#N)c2nc(N)c(C#N)c(C)c2/C1=C\c1ccc(OCC(=O)O)c(Cl)c1	n	n	n	-5.4	n
O=C(COc1ccc2c(-c3ccccc3)cc(=O)oc2c1)NCC(O)c1ccccc1 (stereo not given)	n	n	n	n	n
Oc1cccc(/C=N/N(Cc2ccccc2)c2ccccc2)c1	n	n	n	n	n
C/C(=C\c1ccccc1)C(=O)N1CCN(c2cccc(C(F)(F)F)c2)CC1	n	n	n	-4.9	n
COC(=O)c1ccc(OC)c(CSc2nnc(COc3ccccc3)o2)c1	n	n	n	n	n
OC1(c2cccs2)CN(c2ccc(Cl)cc2)C2=[N+]1CCCS2 (stereo not given)	28	n	n	n	n
COc1ccc(CCCNC(=O)C2CCC(=O)N(CCc3cccc(F)c3)C2)cc1 (stereo not given)	n	n	n	n	n
CC(C)C[C@H](NC(=O)C1CCN(S(=O)(=O)c2ccccc2)CC1)C(=O)NCc1ccccn1	n	n	n	n	n
COc1ccc(-c2csc(N(Cc3ccco3)C(=O)c3cccs3)n2)cc1	n	n	n	-4.8	n
CC(NC(=O)CCC(=O)c1ccc(F)cc1)C1CC2CCC1C2 (stereo not given)	n	n	n	n	n
Cc1ccc(/C=C2\SC(=S)N(NS(=O)(=O)c3ccc(C)cc3)C2=O)cc1	n	n	n	n	-8.2
